Experimental findings from ChEMBL document CHEMBL1159304, “Cryphonectric acid and other minor metabolites from a hypovirulent strain of Cryphonectria parasitica” (J Nat Prod, 2002) are described below.

The source made the active and inactive calls. The calls are words filed in the database; no cut-off is given here.

Data set [1] concerns Solanum lycopersicum. The experiment in a line: Induction of necrotic symptoms in tomato leaves up to 2 mM by tomato seedling bioassay. It is filed as functional, organism-based. In a few lines:
(§1)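 Tomato seedlings were conditioned 24 h in water, which was then replaced with filter-sterilized (0.2 µm) test solutions at 2, 0.2, 0.1 or 0.01 mM. Phytotoxic symptoms and root growth inhibition were scored at 24, 48 and 72 h. Each assay was run twice on 10 replicate seedlings.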

Data set [2] relates to Solanum lycopersicum. The experiment in a line: Inhibition of tomato seedling growth at 100 uM. On the set-up: scale not given: the % may be the effect or the level left. The format is functional. In a few lines:
as §1

In data set [3] the test system is Solanum lycopersicum. The experiment in a line: Inhibition of tomato seedling growth at 200 uM. It is filed as functional, organism-based. In a few lines: as §1
In data set [4] the test system is Solanum lycopersicum. Description: Inhibition of tomato seedling growth at 10 uM. It is filed as functional. On the set-up: scale not given: the % may be the effect or the level left. In a few lines:
as §1

Data set [5] concerns Endothelial cell. The experiment in a line: Antiangiogenic activity in bovine endothelial cells assessed as inhibition of cell migration at 50 uM. The format is functional, cell-based. The conditions noted are these: Bos taurus.
Data set [6] deals with Endothelial cell. Description: Antiangiogenic activity in bovine endothelial cells assessed as inhibition of cell migration at 12.5 uM. The format is functional, cell-based. As to conditions: Bos taurus.
Data set [7] can be described thus: Cytotoxicity against bovine endothelial cells at 50 uM. It is filed as cell-based, Bos taurus. The conditions noted are these: cattle, endothelial cell.
Data set [8] in a line: Cytotoxicity against bovine endothelial cells at 12.5 uM. The format is cell-based, Bos taurus. The conditions noted are these: cattle, endothelial cell.

Consider `COc1cc(O)c2c(=O)oc(CC(C)O)cc2c1` (stereo not given) [DIAPORTHIN], for which, in the data set with Solanum lycopersicum [1], the result was inactive. Also, the Activity with Solanum lycopersicum [2] was found to be 75%; with Solanum lycopersicum [4], 50%. Moreover, the outcome with Solanum lycopersicum [3] was Active.
With `O=C(O)c1cc(O)c(C2OC(=O)c3c(O)cc(O)cc32)c(O)c1` (stereo not given) [CRYPHONECTRIC ACID], the outcome in the data set with Solanum lycopersicum [1], in the data set on Endothelial cell [5] and in the data set with Endothelial cell [6] was inactive. The result in the data set with Solanum lycopersicum [2] was Active. The Activity result in data set [7] and in data set [8] was “Non-toxic” in each case.
